Test results as given in ChEMBL document CHEMBL3286109, “Structure-activity relationship studies of indole-based compounds as small molecule HIV-1 fusion inhibitors targeting glycoprotein 41” (J Med Chem, 2014).
Values belong to the molecule of their own block, whether it stands above or below them.

Key:
[1] = Binding affinity to HIV1 Envelope glycoprotein gp41 Fe(env2.0)3 using C18FL as probe by fluorescence assay; set-up: species or system Human immunodeficiency virus 1
[2] = Inhibition of HIV1 HXB2 gp41-mediated cell-cell fusion between viral envelope-expressing human HL2/3 cells to human TZM-bl cells by luciferase reporter assay; type: cell-based; conditions: Human immunodeficiency virus 1, HXB2, TZM-bl
[3] = system: Human immunodeficiency virus 1; assay: Antiviral activity against HIV-1 Ba-L infected in human MAGI-CCR5 cells assessed as inhibition of viral replication after 48 hrs by chemiluminescence assay; type: functional, organism-based; conditions: Human immunodeficiency virus 1, Ba-L, MAGI-CCR5, 48 h
[4] = system: Human immunodeficiency virus 1; assay: Antiviral activity against HIV-1 3B infected in human MAGI-CCR5 cells assessed as inhibition of viral replication after 48 hrs by chemiluminescence assay; type: functional, organism-based; conditions: Human immunodeficiency virus 1, 3B, MAGI-CCR5, 48 h
[5] = Cytotoxicity against human MAGI-CCR5 cells assessed as inhibition of cell viability by MTS assay; type: cell-based; conditions: read-out: TC50 (the source's name)
[6] = Cytotoxicity against human TZM-bl cells assessed as inhibition of cell viability by resazurin assay; conditions: read-out: TC50 (the source's name)
[7] = system: Human immunodeficiency virus 1; assay: Antiviral activity against HIV-1 Ba-L subtype B infected in human PBMC assessed as reverse transcriptase activity after 6 days by microtiter plate-based assay; type: functional, organism-based; conditions: Human immunodeficiency virus 1, Ba-L subtype B, 144 h
Procedure, shortened: (§1)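 PBMCs from screened donors, Ficoll-purified, stimulated with 4 μg/mL phytohemagglutinin, kept in 20 U/mL IL-2; cells from two donors pooled, 5 × 10^4 cells/well.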

[8] = system: Human immunodeficiency virus 1; assay: Antiviral activity against HIV-1 92BR014 subtype B infected in human PBMC assessed as reverse transcriptase activity after 6 days by microtiter plate-based assay; type: functional, organism-based; conditions: Human immunodeficiency virus 1, 92BR014 subtype B, 144 h; procedure, shortened: as §1
[9] = system: Human immunodeficiency virus 1; assay: Antiviral activity against HIV-1 01CM0005BBY subtype CRF02_AG infected in human PBMC assessed as reverse transcriptase activity after 6 days by microtiter plate-based assay; type: functional, organism-based; conditions: Human immunodeficiency virus 1, 01CM0005BBY subtype CRF02_AG, 144 h; procedure, shortened: as §1
[10] = system: Human immunodeficiency virus 1; assay: Antiviral activity against HIV-1 02CM0015BBY subtype CRF02_AG infected in human PBMC assessed as reverse transcriptase activity after 6 days by microtiter plate-based assay; type: functional, organism-based; conditions: Human immunodeficiency virus 1, 02CM0015BBY subtype CRF02_AG, 144 h; procedure, shortened: as §1
[11] = system: Human immunodeficiency virus 1; assay: Antiviral activity against HIV-1 91DJ263 subtype CRF02_AG infected in human PBMC assessed as reverse transcriptase activity after 6 days by microtiter plate-based assay; type: functional, organism-based; conditions: Human immunodeficiency virus 1, 91DJ263 subtype CRF02_AG, 144 h; procedure, shortened: as §1
[12] = system: Human immunodeficiency virus 1; assay: Antiviral activity against HIV-1 00UG_D26830M4 subtype D infected in human PBMC assessed as reverse transcriptase activity after 6 days by microtiter plate-based assay; type: functional, organism-based; conditions: Human immunodeficiency virus 1, 00UG_D26830M4 subtype D, 144 h; procedure, shortened: as §1
[13] = system: Human immunodeficiency virus 1; assay: Antiviral activity against HIV-1 92UG001 subtype D infected in human PBMC assessed as reverse transcriptase activity after 6 days by microtiter plate-based assay; type: functional, organism-based; conditions: Human immunodeficiency virus 1, 92UG001 subtype D, 144 h; procedure, shortened: as §1
[14] = Cytotoxicity against human PBMC assessed as inhibition of cell viability by MTS assay; type: cell-based; conditions: read-out: TC50 (the source's name)
[15] = Therapeutic index, ratio of TC50 for human PBMC to EC50 for HIV-1 Ba-L subtype B infected in human PBMC; conditions: read-out: TI
[16] = Therapeutic index, ratio of TC50 for human PBMC to EC50 for HIV-1 92BR014 subtype B infected in human PBMC; conditions: read-out: TI
Procedure, shortened: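 Human PBMC from screened donors were Ficoll-purified, stimulated with 4 μg/mL phytohemagglutinin, and kept in 20 U/mL IL-2. Cells from two donors were pooled at 5 × 10^4 cells/well and given nine serial compound dilutions in triplicate, then HIV-1 at a final MOI of about 0.1. TC50 was measured in parallel cultures by MTS viability. TI = TC50/EC50.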

[17] = Therapeutic index, ratio of TC50 for human PBMC to EC50 for HIV-1 01CM0005BBY subtype CRF02_AG infected in human PBMC; conditions: read-out: TI
[18] = Therapeutic index, ratio of TC50 for human PBMC to EC50 for HIV-1 02CM0015BBY subtype CRF02_AG infected in human PBMC; conditions: read-out: TI
[19] = Therapeutic index, ratio of TC50 for human PBMC to EC50 for HIV-1 91DJ263 subtype CRF02_AG infected in human PBMC; conditions: read-out: TI
[20] = Therapeutic index, ratio of TC50 for human PBMC to EC50 for HIV-1 00UG_D26830M4 subtype D infected in human PBMC; conditions: read-out: TI
[21] = Therapeutic index, ratio of TC50 for human PBMC to EC50 for HIV-1 92UG001 subtype D infected in human PBMC; conditions: read-out: TI
[22] = Retardation factor of the compound using 40% EtOAc/hexanes as solvent system by silca gel chromatography; type: physicochemical
[23] = Retardation factor of the compound using 50% EtOAc/hexanes as solvent system by silca gel chromatography; type: physicochemical

Molecule: COc1ccc(Cn2ccc3ccc(-c4ccc5c(ccn5Cc5cccc(C(=O)O)c5)c4)cc32)cc1
Ki [1]: 3000 nM
EC50 [2]: 7000 nM
EC50 [3]: 18000 nM
EC50 [4]: 19000 nM
CC50 [5]: 18000 nM
CC50 [6]: > 100000 nM

Molecule: COc1ccc(Cn2ccc3cc(-c4ccc5ccn(Cc6cccc(C(=O)O)c6)c5c4)ccc32)cc1
Ki [1]: 4200 nM
EC50 [2]: 3500 nM
EC50 [3]: 6900 nM
EC50 [4]: 8300 nM
CC50 [5]: 24000 nM
CC50 [6]: 91000 nM

Molecule: COc1ccc(Cn2ccc3cc(-c4ccc5c(ccn5Cc5cccc(C(=O)O)c5)c4)ccc32)cc1
Ki [1]: 3900 nM
EC50 [2]: 12000 nM
EC50 [3]: 18000 nM
EC50 [4]: 20000 nM
CC50 [5]: 55000 nM
CC50 [6]: > 100000 nM

Molecule: O=C(O)c1cccc(Cn2ccc3ccc(-c4ccc5ccn(Cc6cccc(C(=O)O)c6)c5c4)cc32)c1
Ki [1]: 600 nM
EC50 [2]: 12000 nM
EC50 [3]: 58000 nM
EC50 [4]: 67000 nM
CC50 [5]: > 100000 nM
CC50 [6]: > 100000 nM

Molecule: COC(=O)c1cccc(Cn2ccc3ccc(-c4ccc5ccn(Cc6cccc(C(=O)O)c6)c5c4)cc32)c1
Ki [1]: 600 nM
EC50 [2]: 200 nM
EC50 [3]: 200 nM
EC50 [4]: 200 nM
EC50 [7]: 360 nM
EC90 [7]: 630 nM
EC50 [8]: 460 nM
EC90 [8]: 1430 nM
EC50 [9]: 290 nM
EC90 [9]: 540 nM
EC50 [10]: 240 nM
EC90 [10]: 520 nM
EC50 [11]: 390 nM
EC90 [11]: 920 nM
EC50 [12]: 350 nM
EC90 [12]: 580 nM
EC50 [13]: 400 nM
EC90 [13]: 990 nM
CC50 [5]: 15000 nM
CC50 [14]: 11600 nM
selectivity ratio [15]: 32.2
selectivity ratio [16]: 25.3
selectivity ratio [17]: 39.3
selectivity ratio [18]: 47.8
selectivity ratio [19]: 29.7
selectivity ratio [20]: 33.3
selectivity ratio [21]: 29.1
Rf [22]: 0.13
CC50 [6]: 53000 nM

Molecule: CCOC(=O)c1cccc(Cn2ccc3ccc(-c4ccc5ccn(Cc6cccc(C(=O)O)c6)c5c4)cc32)c1
Ki [1]: 1000 nM
EC50 [2]: 700 nM
EC50 [3]: 300 nM
EC50 [4]: 500 nM
EC50 [7]: 410 nM
EC90 [7]: 590 nM
EC50 [8]: 430 nM
EC90 [8]: 1230 nM
EC50 [9]: 340 nM
EC90 [9]: 550 nM
EC50 [10]: 370 nM
EC90 [10]: 560 nM
EC50 [11]: 350 nM
EC90 [11]: 580 nM
EC50 [12]: 390 nM
EC90 [12]: 570 nM
EC50 [13]: 350 nM
EC90 [13]: 1000 nM
CC50 [5]: 43000 nM
CC50 [14]: > 50000 nM
selectivity ratio [15]: > 121
selectivity ratio [16]: > 116
selectivity ratio [17]: > 147
selectivity ratio [18]: > 137
selectivity ratio [19]: > 141
selectivity ratio [20]: > 128
selectivity ratio [21]: > 141
Rf [23]: 0.48
CC50 [6]: > 50000 nM

Molecule: NC(=O)c1cccc(Cn2ccc3ccc(-c4ccc5ccn(Cc6cccc(C(=O)O)c6)c5c4)cc32)c1
Ki [1]: 800 nM
EC50 [2]: 6000 nM
EC50 [3]: 39000 nM
EC50 [4]: 51000 nM
CC50 [5]: > 100000 nM
CC50 [6]: > 100000 nM

Molecule: O=C(O)c1cccc(Cn2ccc3cc(-c4ccc5ccn(Cc6cccc(C(=O)O)c6)c5c4)ccc32)c1
Ki [1]: 700 nM
EC50 [2]: 2000 nM
EC50 [3]: 20000 nM
EC50 [4]: 17000 nM
CC50 [5]: > 100000 nM
CC50 [6]: > 100000 nM

Molecule: O=C(O)c1cccc(Cn2ccc3ccc(-c4ccc5ccn(Cc6ccccc6)c5c4)cc32)c1
Ki [1]: 3500 nM
EC50 [2]: 2000 nM
EC50 [3]: 4400 nM
EC50 [4]: 4600 nM
CC50 [5]: > 100000 nM
CC50 [6]: > 50000 nM

Molecule: COc1cccc(Cn2ccc3ccc(-c4ccc5ccn(Cc6cccc(C(=O)O)c6)c5c4)cc32)c1
Ki [1]: 1100 nM
EC50 [2]: 1000 nM
EC50 [3]: 900 nM
EC50 [4]: 900 nM
CC50 [5]: 37000 nM
CC50 [6]: 71000 nM

Molecule: COc1cc(Cn2ccc3ccc(-c4ccc5ccn(Cc6cccc(C(=O)O)c6)c5c4)cc32)cc(OC)c1
Ki [1]: 900 nM
EC50 [2]: 2300 nM
EC50 [3]: 1500 nM
EC50 [4]: 1500 nM
CC50 [5]: 49000 nM
CC50 [6]: 93000 nM

Ki [1]: 1000 nM
EC50 [2]: 2000 nM
EC50 [3]: 900 nM
EC50 [4]: 1000 nM
Molecule: O=C(O)c1cccc(Cn2ccc3ccc(-c4ccc5ccn(Cc6ccc(C(F)(F)F)cc6)c5c4)cc32)c1
CC50 [5]: 52000 nM
CC50 [6]: > 50000 nM

Molecule: O=C(O)c1cccc(Cn2ccc3ccc(-c4ccc5ccn(Cc6ccc(-c7ccccc7)cc6)c5c4)cc32)c1
Ki [1]: 2000 nM
EC50 [2]: 13000 nM
EC50 [3]: 2100 nM
EC50 [4]: 2000 nM
CC50 [5]: 55000 nM
CC50 [6]: > 50000 nM

Molecule: O=C(O)c1cccc(Cn2ccc3ccc(-c4ccc5ccn(Cc6ccc(COc7ccccc7)cc6)c5c4)cc32)c1
Ki [1]: 6200 nM
EC50 [2]: 17000 nM
EC50 [3]: 27000 nM
EC50 [4]: 32000 nM
CC50 [5]: > 100000 nM
CC50 [6]: > 100000 nM

Molecule: O=C(O)c1cccc(Cn2ccc3ccc(-c4ccc5ccn(Cc6ccc(Oc7ccccc7F)cc6)c5c4)cc32)c1
Ki [1]: 9500 nM
EC50 [2]: 8200 nM
EC50 [3]: 5300 nM
EC50 [4]: 5500 nM
CC50 [5]: > 100000 nM
CC50 [6]: > 100000 nM

Molecule: Cn1nnc2ccc(Cn3ccc4ccc(-c5ccc6ccn(Cc7cccc(C(=O)O)c7)c6c5)cc43)cc21
Ki [1]: 1500 nM
EC50 [2]: 2500 nM
EC50 [3]: 6600 nM
EC50 [4]: 9400 nM
CC50 [5]: 52000 nM
CC50 [6]: > 100000 nM

Molecule: O=C(O)c1cccc(Cn2ccc3ccc(-c4ccc5cc[nH]c5c4)cc32)c1
Ki [1]: 2700 nM
EC50 [2]: 15000 nM
EC50 [3]: 60000 nM
EC50 [4]: 47000 nM
CC50 [5]: > 50000 nM
Rf [22]: 0.13
CC50 [6]: > 100000 nM

Molecule: enfuvirtide
EC50 [7]: 7.55 nM
EC90 [7]: 23.6 nM
EC50 [8]: > 2000 nM
EC90 [8]: > 2000 nM
EC90 [9]: 55.8 nM
EC50 [10]: 16.9 nM
EC90 [10]: 43.4 nM
EC50 [11]: 120 nM
EC90 [11]: 206 nM
EC50 [12]: 108 nM
EC90 [12]: 195 nM
EC90 [13]: 71.3 nM
CC50 [14]: > 2000 nM
selectivity ratio [15]: > 265
selectivity ratio [17]: > 110
selectivity ratio [18]: > 118
selectivity ratio [19]: > 16.6
selectivity ratio [20]: > 18.6
selectivity ratio [21]: > 36
